Our source for the Ki and IC50 values is ChEMBL document CHEMBL1123577, “Synthesis and structure-activity relationships of a series of aminopyridazine derivatives of gamma-aminobutyric acid acting as selective GABA-A antagonists” (J Med Chem, 1987).

Molecules are shown by their SMILES. Bounds are passed on as bounds.

Target in the first experiment: not listed separately
Nature of the experiment: Inhibitory activity against sodium-dependent synaptosome uptake was determined. Type of experiment: functional, tissue-based, Brain.
Take `[N-]=[N+]=Nc1ccc(/C(N)=N/CCCC(=O)O)cc1`: the Ki (in general, the equilibrium dissociation constant of an inhibitor or competing ligand from its target) amounted to 8 µM.

The target of the next experiment is 4-aminobutyrate aminotransferase, mitochondrial (Homo sapiens, UniProt P80404). Nature of the experiment: Compound was tested for inhibition of Gamma-amino-N-butyrate transaminase.
Sequence of 4-aminobutyrate aminotransferase, mitochondrial (P80404 whole entry): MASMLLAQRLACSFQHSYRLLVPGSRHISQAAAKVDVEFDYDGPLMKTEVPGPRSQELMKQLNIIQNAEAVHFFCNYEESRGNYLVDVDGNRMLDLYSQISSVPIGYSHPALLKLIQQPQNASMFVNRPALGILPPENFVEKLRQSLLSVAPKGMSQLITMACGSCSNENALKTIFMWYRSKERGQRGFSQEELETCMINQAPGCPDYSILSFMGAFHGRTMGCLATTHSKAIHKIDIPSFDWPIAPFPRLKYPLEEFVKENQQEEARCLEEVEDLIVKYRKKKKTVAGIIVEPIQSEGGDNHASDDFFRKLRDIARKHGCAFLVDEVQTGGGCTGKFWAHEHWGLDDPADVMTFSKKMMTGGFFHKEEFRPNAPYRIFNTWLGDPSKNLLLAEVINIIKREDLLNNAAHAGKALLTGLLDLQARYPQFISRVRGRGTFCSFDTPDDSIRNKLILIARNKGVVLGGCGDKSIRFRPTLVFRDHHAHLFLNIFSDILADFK
The compound `O=C(O)CNC(=S)Nc1ccccc1` yielded an inhibition constant Ki of 91 µM. In other words, the double-digit micromolar range.

Another experiment addresses GABA-A receptor; anion channel. As to the kind of experiment: Inhibition of [3H]GABA binding to Gamma-aminobutyric acid A (GABA-A) receptor of rat brain membranes. Type of experiment: cell membranes, Membrane. In short, it runs like this:
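Triton-treated whole-brain membranes from male Wistar rats (180–220 g), labelled with [3H]GABA at 2.9 nM. Compounds were first screened at 100 μM. Those inhibiting binding by more than 50% were run as dose-inhibition curves of four to eight concentrations in triplicate incubations, and IC50 was derived by log-probit analysis.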
For `N=C(N)SCCC(=O)O`, the IC50 (as a rule, the concentration at which inhibition is half-maximal) was found to be 29 µM.

`Nc1nc(CCC(=O)O)cs1` yielded an IC50 of 68 µM.

In turn, `N/C(S)=N\CC(=O)O` yielded an IC50 of 18 µM. Against the preceding compound, the IC50 is about 3.8-fold lower.

Consider `O=C(O)CCc1c[nH]cn1`, for which the IC50 turned out to be 290 µM. This IC50 lies about 16-fold higher than the previous one.

`N=C(N)NCC(=O)O` [GUANIDINO ACETATE]: the IC50 stood at 2.1 µM. Against the preceding compound, the IC50 is about 140-fold lower.

`O=C(O)Cc1c[nH]cn1` [IMIDAZOLE ACETIC ACID]: the IC50 was 0.9 µM. This IC50 is about 2.3-fold lower than that of the compound before. On to `N=C(N)NCCC(=O)O` [OMPENACLID], for which the IC50 was determined as 1.8 µM.

Another experiment concerns the target GABA-A receptor; anion channel. As to the kind of experiment: Binding affinity, determined by its ability to displace the [3H]GABA from Gamma-aminobutyric acid A (GABA-A) receptor site of rat brain membranes. Also on record: species or system Membrane.
For the compound `Nc1ccc(-c2cccs2)n[n+]1CCCC(=O)O`, the Ki came to 0.58 µM. As to `Nc1ccc(C2CCCCC2)n[n+]1CCCC(=O)O`, the Ki was found to be 3.74 µM.

As to `Cc1n[n+](CCCC(=O)O)c(N)cc1-c1ccccc1`, the Ki turned out to be 10.6 µM. This Ki lies about 2.8-fold higher than the previous one.

Consider `Cc1ccn[n+](CCCC(=O)O)c1N`, for which the Ki is 31.9 µM. This Ki lies about 3-fold higher than the previous one. On the same count and under the same terms, then `N#CCCC[n+]1nc(-c2ccccc2)ccc1N`, with 91 µM; and `Cc1cc(-c2ccccc2)n[n+](C(C)CCC(=O)O)c1N` (configuration not stated), with 9 µM; and `Cc1cc(-c2ccccc2)n[n+](CCC(C)C(=O)O)c1N` (configuration not stated), with 7 µM. The same measure, in the same setting: then `Cc1ccc(-c2cc(C)c(N)[n+](CCCC(=O)O)n2)cc1`, with 0.55 µM. `N#CCCC[n+]1nc(-c2ccccc2)cc(-c2ccccc2)c1N` returned a Ki of 91 µM. Compound `Cc1cc(N)[n+](CCCC(=O)O)nc1-c1ccccc1` gave a Ki of 10.4 µM. Compared with the last compound, the Ki is about 8.8-fold lower.

For `COc1ccc(-c2cc(C)c(N)[n+](CCCC(=O)O)n2)cc1`, the Ki came out at 0.31 µM. This Ki is about 34-fold lower than that of the compound before. In turn, `NC1C=CC(c2ccccc2)=NN1CCCC(=O)O` (configuration not stated) displayed a Ki of 1.22 µM. Against the preceding compound, the Ki is about 3.9-fold higher. Turning to `Nc1ccc(-c2ccccc2Cl)n[n+]1CCCC(=O)O`, the affinity, expressed as Ki, was 1.37 µM. The Ki values of the last two compounds are within 1.5-fold of each other.

`CC(C)Cc1ccc(N)[n+](CCCC(=O)O)n1` yielded a Ki of 22.3 µM. Same read-out and setting: then `Cc1cc(-c2ccccc2)n[n+](CCC(=O)O)c1N`, with 7 µM; and `Cc1cc(-c2ccccc2)n[n+](CCCC#N)c1N`, with 20 µM. In turn, `Cc1cc(-c2ccccc2)n[n+](CCCCCC(=O)O)c1N` displayed a Ki of 12.7 µM. `CCOC(=O)CCC[n+]1nc(-c2ccccc2)cc(C)c1N` returned a Ki of over 100 µM. In turn, `Cc1cc(-c2ccc(O)cc2)n[n+](CCCC(=O)O)c1N` had a Ki of 0.43 µM. The compound `Cc1cc(-c2ccccc2)n[n+](CCCCC(=O)O)c1N` yielded an inhibitory constant (Ki) of 10 µM. Compound `Nc1ccc(-c2ccsc2)n[n+]1CCCC(=O)O` registered a Ki of 2.37 µM.

On to `CCCN(CCC)CCCC(=O)O`, for which the Ki is over 100 µM. On the same count and under the same terms, then `O=C(O)CCCC1CCNC1` (configuration not stated), with over 100 µM; and `NC1C(c2ccccc2)=CC(c2ccccc2)=NN1CCCC(=O)O` (configuration not stated), with 100 µM. Still for that read-out and setting: the figure for `Cc1cc(-c2ccc([N+](=O)[O-])cc2)n[n+](CCCC(=O)O)c1N` is 22.8 µM.

In turn, `Oc1onc2c1CCNCC2` yielded a Ki of 50 µM. On the same count and under the same terms, the figure for `Cc1cc(-c2ccccc2)n[n+](CCCC(N)=O)c1N` is 91 µM. Still for that read-out and setting: the figure for `NC(=O)NCCCC(=O)O` is 100 µM; for `Cc1cc(-c2cccc3ccccc23)n[n+](CCCC(=O)O)c1N` it is 2.64 µM; for `Nc1ccc(-c2ccc(F)cc2)n[n+]1CCCC(=O)O` it is 1.27 µM. The same measure, in the same setting: the figure for `Nc1ccc(-c2ccc(Cl)cc2)n[n+]1CCCC(=O)O` is 0.28 µM; for `Cc1cc(-c2cccc(Cl)c2)n[n+](CCCC(=O)O)c1N` it is 0.45 µM.

For `Cc1cc(-c2ccccc2Cl)n[n+](CCCC(=O)O)c1N`, the Ki came out at 2.14 µM. This Ki lies about 4.8-fold higher than the previous one. As to `Nc1ccc(Cl)n[n+]1CCCC(=O)O`, the affinity corresponds to a Ki of 91.2 µM.

Turning to `Nc1ccc(-c2ccc(Cl)cc2Cl)n[n+]1CCCC(=O)O`, affinity was put at a Ki of 0.56 µM. Take `Cc1cc(-c2ccccc2)nn(CCCC(=O)O)c1=O`: the Ki was over 100 µM. On the same count and under the same terms, the figure for `CC(C)(C)C(=O)ONCCCC(=O)O` is 100 µM; for `C[N+]1(C)CCc2cc3c(cc2[C@H]1[C@@H]1OC(=O)c2c1ccc1c2OCO1)OCO3` it is 38 µM. On to `Nc1ccc(-c2ccc([N+](=O)[O-])cc2)n[n+]1CCCC(=O)O`, for which the Ki worked out at 1.37 µM. Consider `CC12CC(=O)C3C(CCC4CC(O)CCC43C)C1CC(=N)N2` (configuration not stated), for which the Ki turned out to be 0.047 µM.

Compound `Nc1cc(-c2ccccc2)cn[n+]1CCCC(=O)O` showed a Ki of 100 µM. Against the preceding compound, the Ki is about 2100-fold higher. The compound `Cc1cc(-c2ccccc2)n[n+](CC(=O)O)c1N` registered a Ki of 62 µM. With `Cc1cc(-c2ccccc2)n[n+](CCCC(=O)O)c1N` [FAMIRAPRINIUM CHLORIDE], the Ki amounted to 2.3 µM.
